Activity calls are given as the source filed them. The calls are words filed in the database; no cut-off is given here.
Assays:
[1] = system: Mycobacterium tuberculosis; assay: Activity of arabinosyltransferase in Mycobacterium tuberculosis membrane assessed as [14C]Araf incorporation by TLC autoradiography
[2] = Inhibition of arabinosyltransferase in Mycobacterium tuberculosis membrane assessed as blockade of [14C]Araf incorporation to {Ara-f(1>5)Araf-O_C8H17] acceptor molecule by TLC autoradiography
In short: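 Competition format of the membrane AraTs assay: MOPS pH 8.0, MgCl2, ATP, β-mercaptoethanol, DP-[14C]Araf donor, 37°C for 1 h. Native acceptor Araf(1→5)Araf-O-C8H17 is held at 0.4 mM. Competitors are added at 0.5, 0.75, 1.0, 2.0, 4.0 and 6.0 mM. Product formation is judged by TLC (CHCl3:MeOH:NH4OH:H2O) with autoradiography at −70 °C for 3 days. IC50 is derived from the extent of product formation.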

Mycobacterium avium = assay: Antimycobacterial activity against Mycobacterium avium NJ 211 at 12.8 to 128 ug/mL; type: functional, organism-based

SMILES	Km [1] [µM]	IC50 [2] [µM]	Activity (Mycobacterium avium)
CCCCCCCCO[C@H]1O[C@H](CO[C@H]2O[C@H](CO)[C@@H](O)[C@@H]2O)C[C@@H]1O	110	2150	Active
CCCCCCCCO[C@H]1O[C@H](CO[C@H]2O[C@H](CO)[C@@H](O)[C@@H]2O)[C@@H](O)[C@@H]1F	560	3580	Active
CCCCCCCCO[C@@H]1C[C@H](O)[C@@H](CO[C@H]2O[C@H](CO)[C@@H](O)[C@@H]2O)O1	150	2450	Active
